We go through six compounds from publication PMC3195516 (Synthesis, 2010).

Read-outs that look alike come from different tables or passages of the source.

Test [1] deals with L1210 cells. The experiment in a line: L1210 cell growth inhibition. It is filed as cell-based, Murine. The gist of the method: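 L1210 cells were kept in logarithmic-phase suspension in RPMI-1640 with 10% fetal bovine serum, 2% HEPES-MOPS buffer, 1 mM L-glutamine and 1 mM aminoguanidine at 37 °C under 5% CO₂. Cultures at 0.5–1.0 × 10⁵ cells/mL were treated, reseeded and incubated, then counted. IC50 is the concentration that reduces growth to 50% of control after the set exposure.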

Test [2] deals with L1210 cells. The settings on record: cultured L1210 cells; cited from earlier work.
[3] abbreviates: Mus musculus, L1210, 48 h, read-out: IC50 (µM) 48 h.
Where [4] appears, read: Mus musculus, L1210, 96 h, read-out: IC50 (µM) 96 h.
The mark [5] stands for this setting: read-out: IC50 (µM) 48 h, L1210 cells, 48 h exposure.
Where [6] appears, read: read-out: IC50 (µM) 96 h, L1210 cells, 96 h exposure.

In the case of `C[C@]1(C(=O)O)CSC(c2ccc(O)cc2O)=N1` [(S)-4′-(HO)-DADFT (6), (S)-2-(2,4-dihydroxyphenyl)-4,5-dihydro-4-methyl-4-thiazolecarboxylic acid], the IC50 was 19 µM in the test on L1210 cells [1] (setting [3]) and 20 µM with L1210 cells [1] (setting [4]).
As to `CCNCCCNCCCNCCCNCC` [DENSPM (1), reference compound], the concentration for half-maximal inhibition (IC50) in the test with L1210 cells [1] (setting [5]) is 20 µM; with L1210 cells [1] (setting [6]) it was 2 µM.
On to `Cc1c(O)c(=O)ccn1C` [L1 (2), 1,2-dimethyl-3-hydroxypyridin-4-one, reference compound], for which, in the test on L1210 cells [2], the “intracellular concentration of compound” value was ~ 1 µM. Also, the IC50 in the test on L1210 cells [1] (setting [3]) came out at 46 µM; with L1210 cells [1] (setting [4]), 55 µM.
For the compound `Cc1c(O)c(=O)ccn1CCCNCCCCNCCCN` [L1-SPM-conjugate (3), 1-(12-amino-4,9-diazadodecyl)-2-methyl-3-hydroxy-4(1H)-pyridinone], the “intracellular concentration of compound” value in the test with L1210 cells [2] was 390 µM. Besides, the IC50 in the test on L1210 cells [1] (setting [3]) and with L1210 cells [1] (setting [4]) was 0.2 µM each time.
As for `C[C@]1(C(=O)O)CSC(c2ccc(OCCCCNCCCNCCCN)cc2O)=N1` [NSPD-(S)-4′-(HO)-DADFT (4), (S)-4,5-dihydro-2-[2-hydroxy-4-(12-amino-5,9-diazadodecyloxy)phenyl]-4-methyl-4-thiazolecarboxylic acid], the IC50 in the test on L1210 cells [1] (setting [3]) and in the test with L1210 cells [1] (setting [4]) was 40 µM each time.
Take `CCOC(=O)[C@@]1(C)CSC(c2ccc(OC(=O)c3ccc(CNCCCNCCCN)cc3)cc2O)=N1` [NSPDBn-(S)-4′-(HO)-DADFT-EE (7), ethyl (S)-4,5-dihydro-2-[2-hydroxy-4-[4-(9-amino-2,6-diazanonyl)benzoyloxy]]-4-methyl-4-thiazolecarboxylate]: the IC50 with L1210 cells [1] (setting [5]) was found to be 1.8 µM; in the test on L1210 cells [1] (setting [6]), 2.1 µM.

The IC50 is the midpoint of a concentration-inhibition curve.
